≈ marks a conversion by molar mass, not a printed value. Calls of active or inactive are those of the source. No cut-off for these calls is given here. Where a SMILES comes first, the peptide text is derived from it. [ ]: non-standard residue; d: D form. The star is where a group is joined. X1 = CC(=O)OC[C@H](CC(C)C)N*; Aib = CC(C)(N)C(=O)O
Columns and labels:
Bacillus subtilis = test: Antimicrobial activity against Bacillus subtilis ATCC 6633 at 100 ug/disk after 24 hrs by standard disk assay; type: functional; conditions: ATCC 6633, 24 h, read-out: IZ
How it was run: (§1)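 Bacteria grown on nutrient agar at 37 °C. Test plates seeded with 5×10^5 cells per mL. Compound loaded onto 6 mm filter disks placed on the agar. Inhibition zone diameters read after 24 h.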

Brevibacillus brevis = test: Antimicrobial activity against Bacillus brevis ATCC 9999 at 100 ug/disk after 24 hrs by standard disk assay; type: functional; conditions: ATCC 9999, 24 h, read-out: IZ; how it was run: as §1
Micrococcus luteus = test: Antimicrobial activity against Micrococcus luteus ATCC 21415 at 100 ug/disk after 24 hrs by standard disk assay; type: functional; conditions: ATCC 21415, 24 h, read-out: IZ; how it was run: as §1
[1] = Cytotoxicity against human COLO320 cells; type: functional, cell-based; conditions: COLO 320
How it was run: (§2)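 Cells were grown and assayed in RPMI 1640 medium, and the IC50 was reported.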

L1210 [2] = test: Cytotoxicity against mouse L1210 cells at 100 ug/ml; type: functional, cell-based
L1210 [3] = test: Cytotoxicity against mouse L1210 cells; type: functional, cell-based; how it was run: as §2

Molecule CC(=O)N[C@@H](CC(C)C)C(=O)NC(C)(C)C(=O)N1CCC[C@H]1C(=O)NC(C)(C)C(=O)N[C@@H](CC(C)C)C(=O)NC(C)(C)C(=O)N1CCC[C@H]1C(=O)N[C@@H](C)C(=O)NC(C)(C)C(=O)N1CCC[C@H]1C(=O)N[C@H](C(=O)N[C@H](CO)CC(C)C)C(C)C [CERVININ] has a zone of inhibition at 100 µg/disc (Bacillus subtilis) of 8 mm, a zone of inhibition at 100 µg/disc (Brevibacillus brevis) of 7 mm and a zone of inhibition at 100 µg/disc (Micrococcus luteus) of 15 mm. The IC50 [1] was 80 µg/mL (≈ 67.4 µM) and the Activity (L1210 [2]) was “inactive”.
For CC(=O)N[C@@H](CC(C)C)C(=O)NC(C)(C)C(=O)N1CCC[C@H]1C(=O)NC(C)(C)C(=O)N[C@@H](CC(C)C)C(=O)NC(C)(C)C(=O)N1CCC[C@H]1C(=O)N[C@@H](C)C(=O)NC(C)(C)C(=O)N1CCC[C@H]1C(=O)N[C@H](C(=O)N[C@H](COC(C)=O)CC(C)C)C(C)C (Ac-L[Aib]P[Aib]L[Aib]PA[Aib]PV-X1), the zone of inhibition at 100 µg/disc (Bacillus subtilis) was 11 mm, the zone of inhibition at 100 µg/disc (Brevibacillus brevis) was 10 mm and the zone of inhibition at 100 µg/disc (Micrococcus luteus) was 16 mm. The IC50 (L1210 [3]) was 32 µg/mL (≈ 26 µM) and the IC50 [1] was 40 µg/mL (≈ 32.5 µM).
